High-throughput results (PubChem)
Compounds with a hit are over-represented: about 2.6% of the library has one in this group of screens.
Cl transport mod: modulates chloride dependent transport by human KCC2; KCC2 cells, thallium flux FluoZin-2 fluorescence; B-score of Tl+ flux slope (higher = more flux/activation; lower = inhibition) at 10 µM; 190,000 tested, 2.2% active; AID 1456;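 active = thallium flux slope and its plate-corrected score both differing from the plate sample mean at a set confidence after two filtering rounds, in either direction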;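 also: slope of fluorescence scaled to starting intensity during 10 to 20 s after thallium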
CHT inh: inhibits the human high affinity choline transporter; CHT-expressing cells, membrane potential dye, choline response; hits give low values; B-score at 10 µM; 310,000 tested, 0.86% active; AID 488975;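 active = B-score over 3 SD under the library average, and starting fluorescence ratio not unusually high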;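 also: choline stimulus applied at its EC90 after an EC20 pre-addition; B-score computed on integrated fluorescence ratio after choline addition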
CHT PAM: allosterically activates the human high affinity choline transporter; CHT-expressing cells, membrane potential dye, choline EC20; hits give high values; LV-AA mutant CHT in HEK293 cells; B-score at 10 µM; 310,000 tested, 0.49% active; AID 488977;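 active = initial fluorescence not abnormally high and integrated response B-score, plate-corrected, over 3 SD above library mean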
Rad51 HR inh: Rad51 (human) homologous recombination inhibition; Q06609; hRad51 DNA strand exchange, fluorescence dequenching; inhibition, % at 10 µM; 200,000 tested, 0.085% active; AID 1385;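 active = inhibition above 40% at the single screening dose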;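 also: 0% = DMSO control wells and 100% = blanks with heterologous ssDNA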
Target sequence (Q06609 whole entry, looked up): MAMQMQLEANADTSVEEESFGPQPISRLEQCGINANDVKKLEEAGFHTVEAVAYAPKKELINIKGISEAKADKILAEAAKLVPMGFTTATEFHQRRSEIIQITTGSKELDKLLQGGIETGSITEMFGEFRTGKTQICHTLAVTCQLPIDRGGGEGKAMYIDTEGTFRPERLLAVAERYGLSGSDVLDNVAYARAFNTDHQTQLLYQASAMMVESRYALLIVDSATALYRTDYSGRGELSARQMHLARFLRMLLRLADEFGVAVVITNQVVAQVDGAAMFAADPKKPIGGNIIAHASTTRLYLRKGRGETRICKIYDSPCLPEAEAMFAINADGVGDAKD
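Test system – preformed human Rad51 ssDNA filaments · Reagent – Donor/quencher-labelled 47-bp dsDNA substrate · Incubation – 37 °C 15-min filament assembly, 30-min compound preincubation, 15-min exchange · Signal – FRET fluorescence dequenching, excitation 485 nm, emission 520 nm · Read-out – percent inhibition from fluorescence, normalised to plate control and blank means · Benchmarks – plate control and blank wells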
CHT block conf: human CHT inhibition, confirmatory screen; shares compounds with CHT inh; CHT-expressing cells, choline membrane potential dye; LV-to-AA substituted CHT, HEK293 cells; CHT activity remaining % of control (hits give low values), % at 10 µM; 2,400 tested, 70% active; AID 493221;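 active = choline transporter activity left, mean of duplicates at 10 µM, below buffer-only control mean minus 3 SD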;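 also: depolarization triggered by choline at its EC90 following an EC20 pre-addition; 0% = hemicholinium-3 full block and 100% = buffer-only control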
HEK293 CHT ctr: CHT inhibitor counter-screen hit in parental HEK293 cells. membrane potential dye, choline response; active = decrease or increase beyond buffer ±3SD. membrane potential ratio readout (active if shifted either direction beyond buffer ±3SD; no single direction) at 10 µM. AID 493222. shares compounds with CHT inh. 2,400 tested, 4% active;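 also: parental cells lack the transporter so any hit is non-specific; ratio is peak minus trough fluorescence over baseline after EC90 choline challenge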
Starred values were filed as active, the others as inactive; i = inactive; . = no result shown.

SMILES | Cl transport mod | CHT inh | CHT PAM | Rad51 HR inh | CHT block conf | HEK293 CHT ctr
COCCN(C(=O)COc1ccccc1C#N)c1c(N)n(Cc2ccccc2)c(=O)[nH]c1=O | . | i | i | . | . | .
CC(C)[C@H](NC(=O)N1CCn2c1nc1ccccc12)C(=O)N[C@@H](Cc1ccccc1)C(=O)O | . | i | i | . | . | .
Cc1cc(C)cc(NC(=O)CSc2cc(C(=O)c3nccn3C)c3ccccc3n2)c1 | 1 | i | i | 5 | . | .
O=C(C1CCCN(c2ncnc3c2nc2n3CCCCC2)C1)N1CCN(c2ccccc2F)CC1 (stereo unspecified) | . | -8.9* | i | . | -11%* | i
Cn1c(=O)c(Nc2ccc(O)cc2)c2c3c(cccc31)C(=O)c1ccccc1-2 | -2.5 | -16* | i | -100 | 9.4%* | i
CCOC(=O)c1ccc(NC(=O)c2ccc(C)c(S(=O)(=O)N3CCOCC3)c2)cc1 | . | -5.5* | i | 1 | 68%* | i
Cn1c(CN2CCCC2)c(C#N)c2ccccc21 | . | -5* | i | 2 | 71%* | i
CC(=O)Oc1ccc(-c2cc3ccc(OC(C)=O)cc3oc2=O)cc1 | . | i | i | . | . | .
Cc1ccc(-c2nnc(N3CCCCC3)c3ccccc23)cc1S(=O)(=O)N1CCN(C)CC1 | -3.6 | -7.3* | i | -4 | 42%* | i
CCOc1nc(-c2ccccc2)ncc1Oc1ccccc1 | . | -5* | i | . | i | i
Cc1ccc(-c2csc(NC(=O)c3ccc(Br)cc3)c2C(=O)O)cc1 | . | -5.3* | i | . | 51%* | i
O=C(Nc1ccc([N+](=O)[O-])cc1Br)c1cccnc1 | -0.13 | i | i | 2 | . | .
Cc1nc([N+](=O)[O-])c(Br)n1Cc1ccccc1 | -0.68 | -10* | i | . | 61%* | i
O=C1NC(=S)S/C1=C\c1coc2ccccc2c1=O | . | -8.4* | i | -27 | 55%* | i
CCN1CCN(C(=O)C2CCCN(c3ncnc4c3nc3n4CCCCC3)C2)CC1 (stereo unspecified) | . | i | i | . | . | .
COc1ccc(-c2nc(N3CCN(C)CC3)sc2-c2ccc(OC)cc2)cc1 | . | i | i | . | . | .
COc1ccc(NC(=O)c2cccc(S(=O)(=O)N3CCN(C)CC3)c2)c(OC)c1 | . | i | i | . | . | .
O=C(CSc1nc2ccccc2c(=O)n1CC1CCCO1)NCc1ccccc1 (stereo unspecified) | . | i | i | . | . | .
CS(=O)(=O)c1ccc(Cl)c(NC(=O)COC(=O)CNC(=O)c2ccc3ccccc3c2)c1 | . | i | i | . | . | .
CCOC(=O)N1CCC(NC(=O)Cn2ncc3ccccc32)CC1 | 0.024 | i | i | -6 | . | .
CCCn1nc(C(=O)OCC(=O)c2ccccc2)c2ccccc2c1=O | -1.6 | i | i | 4 | . | .
Cc1oc(-c2ccccc2)cc1C(=O)Nc1cccc(/C=C\C(=O)O)c1 | -0.94 | -8.9* | i | . | 61%* | i
Cc1cc(=O)[nH]c(SCC(=O)c2ccc(C)c(C)c2)n1 | . | -7.3* | i | 1 | 64%* | i
CCOc1ccc2nc(SCC(=O)Nc3ccc4[nH]c(=O)[nH]c4c3)[nH]c2c1 | . | i | i | . | . | .
CC(=O)/C=C/c1ccc2ccccc2n1 | -0.3 | -5.3* | i | 8 | i | i
SMILES | Cl transport mod | CHT inh | CHT PAM | Rad51 HR inh | CHT block conf | HEK293 CHT ctr
CC(=O)Nc1ccc(S(=O)(=O)Nc2nc3ccccc3nc2Nc2ccc(N)cc2)cc1 | 0.55 | -5.1* | i | i | 67%* | i
CC(NC(=O)C1CCCN(S(=O)(=O)N2CCOCC2)C1)c1ccccc1 (stereo unspecified) | . | i | i | . | . | .
Cc1ccc(/C=C2/SC(=S)N(C3CCCCC3)C2=O)o1 | . | i | i | . | . | .
Cc1ccc(S(=O)(=O)N/N=C/c2cc(Br)ccc2O)cc1 | -2.3 | -5.6* | i | 11 | 67%* | i
CCC1(CC)NC(=O)N(CC(=O)OC(C)C(=O)Nc2ccc(NC(C)=O)cc2)C1=O (stereo unspecified) | . | i | i | . | . | .
COc1ccc(C2(CNC(=O)Cc3ccc(OC)c(OC)c3)CCOCC2)cc1 | 0.015 | i | i | 2 | . | .
Cc1cc(NCCCn2ccnc2)n2ncc(-c3ccccc3)c2n1 | -0.75 | i | i | 7 | . | .
C=CCNc1nc2ccccc2nc1NS(=O)(=O)c1ccc(Br)cc1 | . | -5.1* | i | . | 69%* | i
Cn1c(N)c(C(=O)CSc2nc3ccccc3c(=O)n2Cc2ccccc2)c(=O)n(C)c1=O | 2.4 | i | i | 10 | . | .
CCn1cc(/C=C(\NC(=O)c2ccccc2F)C(=O)NCCCn2ccnc2)c2ccccc21 | . | -7.2* | i | . | 28%* | i
O=C(CSc1ncnc2scc(-c3ccccc3)c12)NC1CCS(=O)(=O)C1 (stereo unspecified) | -0.75 | -6.2* | i | 12 | i | i
CCCCc1cc(-c2n[nH]c(=S)o2)c2ccccc2n1 | . | -8.4* | i | . | 67%* | i
Cn1nccc1NC(=O)CSCC(=O)O | . | i | i | 1 | . | .
O=C(ONC1=NCCCCC1)c1ccc(Cl)cc1 | 1.2 | i | i | -1 | . | .
Cn1c2c(c3ccccc31)CCN1CCC[C@]21c1ccccc1 | . | -5.1* | i | . | i | i
Cc1nc2nc(-c3ccc(Cl)cc3)[nH]n2c(=O)c1C | -0.1 | . | . | 9 | . | .
CC1=NN(C(=O)c2ccc(Cn3nc(C)c(Br)c3C)cc2)C(O)(C(F)(F)F)C1 (stereo unspecified) | 0.18 | -8.1* | i | -27 | 26%* | i
CCOc1cc(C(=O)N2CCC(CC3CC(c4cccc(Br)c4)=NO3)(C(=O)NCC3CCCCC3)CC2)cc(OCC)c1OCC (stereo unspecified) | . | i | i | . | . | .
Cc1cc(OC(C)C(=O)NCC2CCC(C(=O)O)CC2)c2c(C)c(C)c(=O)oc2c1 (stereo unspecified) | . | i | i | . | . | .
Cc1ccc(C(=O)N2CCN(c3ncccn3)CC2)cc1 | . | i | i | . | . | .
CC(=O)Nc1nc(=S)ss1 | . | i | i | -2 | . | .
COc1ccc(NC(C)(C)c2nnnn2-c2c(C)cccc2C)cc1 | -3.1 | -5.4* | i | 19 | 59%* | i
CCN(CC)CCCNC(=O)CN1N=C(c2ccc(OC)cc2)CCC1=O | . | i | i | . | . | .
Cc1cc([N+](=O)[O-])c(NCCCCCCO)c([N+](=O)[O-])c1 | -0.023 | -5.4* | i | -6 | 38%* | i
CCc1cc(C(=O)Cc2ccc(F)cc2)c(O)cc1O | -1.4 | -5.6* | i | 0 | 43%* | i
O=[N+]([O-])c1ccc(Cl)cc1Sc1cccc2cccnc12 | -0.9 | i | i | 7 | . | .
CC1=NOC(=O)/C1=C/c1ccc(O)c(Cl)c1 | . | -8.6* | i | . | 27%* | i
N#C/C(=N\Nc1cccc(C(F)(F)F)c1)C(=O)c1ccsc1 | -4.3 | -10* | i | -13 | 35%* | i
Cc1[nH]n(-c2ccccc2)c(=O)c1N=Nc1ccc2c(c1)OCCO2 | 0.95 | i | i | 4 | . | .
Cc1ccc(-c2csc(NC(=O)c3ccccc3Cl)c2C(=O)O)cc1 | . | -5.9* | i | . | 66%* | i
